Results taken from PubChem BioAssay AID624466 (The Scripps Research Institute Molecular Screening Center, 2012).
The campaign covered roughly 360,000 compounds. About 5,400 (1.5%) were called active.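 The calls were made as follows: active = inhibition above a per-plate cutoff, the mean inhibition of test compounds on that plate plus 3 SD (cut at about 49% in these data); inactive = the rest.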 The list comes from a sample in which actives are over-represented; it also holds similar structures and randomly drawn compounds.

target: Trace amine-associated receptor 1 (Homo sapiens) (UniProt Q96RJ0); test: blockers of beta-PEA-driven TAAR1 calcium signal – Fluo-8 calcium fluorescence, CHO RD-HGA16 cells, primary screen (AID 624466); conditions: CHO RD-HGA16 TAAR1, Fluo-8 calcium fluorescence, antagonist; at 3 µM; stronger effect = higher value;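 also: 0% = DMSO plus EC80 beta-PEA response and 100% = DMSO alone without agonist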
Method in brief: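 Test system – hTAAR1-expressing CHO RD-HGA16 cells, Gα16-coupled · Reagent – β-PEA at EC80 concentration, post-compound challenge · Compound dosing – 3 µM, single point · Timing – 140 s kinetic read after compound, 140 s after agonist · Detection – Fluo-8 intracellular calcium dye fluorescence, real-time kinetic reads · Control set – DMSO and EC80 PEA controls · Repeats – n of 1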

Trace amine-associated receptor 1 (Homo sapiens), sequence (Q96RJ0 whole entry, looked up, the tested form may be a part): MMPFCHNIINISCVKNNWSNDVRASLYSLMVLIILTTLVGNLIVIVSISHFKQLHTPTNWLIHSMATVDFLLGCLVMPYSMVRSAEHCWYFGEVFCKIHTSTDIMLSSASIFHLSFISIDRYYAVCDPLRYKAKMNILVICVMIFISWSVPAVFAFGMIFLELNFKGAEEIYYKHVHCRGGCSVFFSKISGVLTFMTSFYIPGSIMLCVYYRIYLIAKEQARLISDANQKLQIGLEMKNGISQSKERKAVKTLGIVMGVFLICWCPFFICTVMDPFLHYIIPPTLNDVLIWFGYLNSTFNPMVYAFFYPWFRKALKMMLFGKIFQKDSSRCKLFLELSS

| SMILES | inhibition |
| --- | --- |
| Cc1ccc(S(=O)(=O)N2[C@@H](Cc3ccccc3)CO[C@H]2CC(=O)OCc2ccccc2)cc1 | 22.8% (inactive) |
| c1ccc(Cn2nnc3c(NCC4CC4)ncnc32)cc1 | -5.34% (inactive) |
| C[C@H](NC(=O)c1nc[nH]c1C(=O)N[C@@H](C)C(=O)OC(C)(C)C)C(=O)OC(C)(C)C | 0.46% (inactive) |
| N#Cc1ccc(C(c2nnnn2CCc2ccccc2)N2CCCCCC2)cc1 (centres undefined) | 19.8% (inactive) |
| Nc1nc(CC(=O)CSc2ccc(Cl)cc2)nc(Nc2ccc(F)cc2)n1 | -2.27% (inactive) |
| CSc1ncc(C(=O)Nc2ccc(C)cc2C)c(C)n1 | -0.22% (inactive) |
| Cc1ccc(C)c(OCCC(=O)OCC(=O)NC(=O)NCc2ccccc2)c1 | -20.1% (inactive) |
| Cc1cc(C(C)(C)C)oc1C(=O)N(CC(=O)NC1CCCC1)Cc1ccc(Cl)cc1 | 56.4% (active) |
| O=C(Nc1ccccc1)c1ccc2nsnc2c1 | -3.37% (inactive) |
| COc1ccc(CCNc2ncnc3nc[nH]c23)cc1OC | 42.1% (inactive) |
| CC(=O)N(C)c1ccc(NC(=O)Nc2cccc3ccccc23)cc1 | -1.56% (inactive) |
| CCCCn1c(SCC(=O)N2CCC(C(=O)OCC)CC2)nc2cc(S(N)(=O)=O)ccc21 | -5.42% (inactive) |
| CCc1ccc(S(=O)(=O)Nc2cc3c(cc2N2CCCCC2)n(C)c(=O)c(=O)n3C)cc1 | -20.8% (inactive) |
| CCOC(=O)C1CSCCS(=O)(=O)N1Cc1ccc(Cl)cc1 (centres undefined) | -2.26% (inactive) |
| O=C(C1CCCN(S(=O)(=O)c2ccccc2)C1)N1CCN(c2ccc(F)cc2)CC1 (centres undefined) | -6.96% (inactive) |
| CN(C)S(=O)(=O)c1ccc(C(=O)NCCN=C2NS(=O)(=O)c3ccccc32)cc1 | -8.85% (inactive) |
| CCOC(=O)[C@]12CCCC=C1N(CCC1=CCCCC1)C(=O)[C@H](CC(=O)N1CCCCC1)C2 | -49.4% (inactive) |
| O=S1(=O)CCO[C@H]2Cc3ccccc3[C@H]2N1Cc1ccccc1 | 9.98% (inactive) |
| Fc1ccc(NC(=S)N2CCc3[nH]c4ccccc4c3C2)cc1 | 60.8% (active) |
| CC(C)(C)OC(=O)N1CCC(NC(=O)c2[nH]cnc2C(=O)N[C@@H](Cc2ccccc2)C(=O)OCc2ccccc2)CC1 | 35.6% (inactive) |
| CNS(=O)(=O)c1cccc(C(=O)OCC(=O)N2c3ccccc3NC(=O)C2(C)C)c1 | 0.12% (inactive) |
| CC(=O)c1c(C)[nH]c(C(=O)COC(=O)c2cccc(S(=O)(=O)N(C)c3ccccc3)c2)c1C | 81.8% (active) |
| CCOC(=O)[C@]12CCCC=C1N(Cc1cccc3ccccc13)C(=O)[C@H](CC(=O)NCC13CC4CC(CC(C4)C1)C3)C2 | -11.8% (inactive) |
| c1ccc2c(c1)CCc1snnc1-2 | -2.49% (inactive) |
| COc1ccc(C(=O)NCC[N+](C)(C)C)cc1 | -19.6% (inactive) |
| CC(C)(C)OC(=O)NCCCCCNC(=O)c1nc[nH]c1C(=O)NCc1ccccc1 | 60% (active) |
| c1ccc2c(c1)OCC(CNc1ncnc3nc[nH]c13)O2 (centres undefined) | 105% (active) |

| SMILES | inhibition |
| --- | --- |
| CCc1ccccc1OCC(=O)Nc1ccc(C)c(S(=O)(=O)N2CCCCCC2)c1 | 53.6% (active) |
| COc1cccc(CNC(=O)[C@H]2CCCN2C(=O)[C@H]2CCCN2C(=O)c2cc(F)cc(F)c2)c1 | 4.19% (inactive) |
| Cc1ccc(SCC(=O)c2cc(C)c(OC(=S)N(C)C)c(C)c2)cc1 | 57% (active) |
| COC(=O)c1cc2c(c3c4cc(F)ccc4n(S(=O)(=O)c4ccccc4)c13)C(=O)N(Cc1ccccc1OC)C2 | -0.96% (inactive) |
| CCOc1cc(NC(=S)NCc2ccco2)c(OCC)cc1NC(=O)c1ccco1 | 9.19% (inactive) |
| c1ccc(C2CNCc3c2ccc2ccccc32)cc1 (centres undefined) | 81.3% (active) |
| O=C(Nc1ccc(-c2nnc(-c3ccccc3)o2)cc1)c1ccc(Br)o1 | 71% (active) |
| C=CCC[C@@H](Cc1ccc(F)cc1)C(=O)OC[C@H](Cc1c[nH]c2ccccc12)NC(=O)[C@@H](CC=C)CC(=O)N(CCO)Cc1ccccc1 | 38.4% (inactive) |
| O=C(CN1CCCSc2ccccc21)N1CCN(S(=O)(=O)c2ccccc2)CC1 | 18.8% (inactive) |
| O=[N+]([O-])c1ccc(N=NNc2ccc([N+](=O)[O-])cc2)cc1 | -6.71% (inactive) |
| CCN1C(=O)N[C@@H]2C[C@H](C(=O)N3CCCC3)[C@H](C)[C@H](c3ccccc3)C[C@@H]21 | 6% (inactive) |
| CCOc1ccc(C(=O)NC(=S)Nc2ccc(N3CCOCC3)c(Cl)c2)cc1[N+](=O)[O-] | 51.3% (active) |
| Nc1[nH]c(C(=O)c2ccccc2)c(-c2ccncc2)c1C(=O)NCc1cccc2ccccc12 | 36.1% (inactive) |
| CCC(C)(C)NC(=O)c1cc([N+](=O)[O-])ccc1N1CCCCC1 | -10.4% (inactive) |
| COc1ccc(N2CCN(C(=O)COC(=O)c3cccc(S(=O)(=O)Nc4ccccc4OC)c3)CC2)cc1 | 21.7% (inactive) |
| O=C(NCCC1=CCCCC1)c1ccc(-n2cncn2)cc1 | -0.95% (inactive) |
| Cc1ccc2c(c1)N(CC(=O)NCCc1ccc(Cl)cc1)C(=O)c1cccnc1O2 | 64.2% (active) |
| NNC(=O)CNC(c1ccccc1)c1cc(Cl)ccc1NC(=O)c1ccccc1 (centres undefined) | 80% (active) |
| Nc1[nH]c(C(=O)c2ccc(Br)cc2)c(-c2ccc3c(c2)OCO3)c1C(=O)NCCc1c[nH]c2ccccc12 | -6.65% (inactive) |
| O=C(NCCN1CCOCC1)Nc1cccc(Cl)c1 | -1.82% (inactive) |
| CC(C)(C)c1ccc(S(=O)(=O)NCC2CCN(C(=O)C(=O)c3cc4ccccc4o3)CC2)cc1 | 3.67% (inactive) |
| Clc1cccc2c1C1CC2CCN1Cc1ccccc1 (centres undefined) | -3.53% (inactive) |
| COc1ccc(OC)c(CNC(=O)c2cc(=O)[nH]c3ccc(S(=O)(=O)N4CCCC4)cc23)c1 | -12.7% (inactive) |
| O=C(c1ccc(Cl)cc1)n1cnc2ccccc21 | -8.66% (inactive) |
| COc1ccc(C(=O)N(C)Cc2ccc(OC)c(OC)c2OC)cc1S(=O)(=O)N1CCOCC1 | -9.36% (inactive) |
| CCOc1ccc(S(=O)(=O)NCCC(=O)NNC(=O)c2ccc(F)cc2)cc1 | -12% (inactive) |
| Cc1ccc(CC2CC(=O)N(c3cc(C)ccc3C)C2=O)cc1 (centres undefined) | -18.2% (inactive) |
